According to ChEMBL document CHEMBL1139742, “3-(Indol-2-yl)indazoles as Chek1 kinase inhibitors: Optimization of potency and selectivity via substitution at C6” (Bioorg Med Chem Lett, 2006):

Assays:
NCI-H1299 = assay: Release of NCI-H1299 cells from DNA damage-induced cell cycle arrest by CEA; assay type: functional, cell-based; conditions: Homo sapiens
In short: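 NCI-H1299 lung carcinoma cells were arrested by 16 h camptothecin treatment, then exposed to inhibitor for a further 8 h. Escape into mitosis was read as mitosis-specific nucleolin phosphorylation in an antibody-coated bead-based assay. EC50 came from a 10-point half-log dilution series, averaged over tetraplicate determinations.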

[1] = target: Cyclin-dependent kinase 7 (Homo sapiens, UniProt P50613); assay: Inhibition of Cdk7
[2] = target: T1, Serine/threonine-protein kinase Chk1 (Homo sapiens, UniProt O14757); assay: Inhibition of Chek1
T1 sequence (O14757 whole entry): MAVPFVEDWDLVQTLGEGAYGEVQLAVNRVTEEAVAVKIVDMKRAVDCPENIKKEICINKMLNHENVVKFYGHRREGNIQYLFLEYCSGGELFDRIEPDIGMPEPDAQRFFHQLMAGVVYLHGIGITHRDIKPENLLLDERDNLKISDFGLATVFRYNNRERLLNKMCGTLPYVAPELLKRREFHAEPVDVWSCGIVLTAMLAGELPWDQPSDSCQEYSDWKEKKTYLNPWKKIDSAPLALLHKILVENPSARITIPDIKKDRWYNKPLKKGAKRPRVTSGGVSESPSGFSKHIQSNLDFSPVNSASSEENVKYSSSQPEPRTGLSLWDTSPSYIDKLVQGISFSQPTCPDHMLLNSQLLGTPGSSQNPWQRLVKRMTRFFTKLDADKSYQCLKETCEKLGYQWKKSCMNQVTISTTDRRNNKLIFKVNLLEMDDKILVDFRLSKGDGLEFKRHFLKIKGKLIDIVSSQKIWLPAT

Homo sapiens = species on record: Homo sapiens; assay: Selectivity for Chek1 over Cdk7
[3] = target: T1, Serine/threonine-protein kinase Chk1; assay: Inhibition of autophosphorylation of Chek1 in NCI-H1299 cells; assay type: functional, cell-based
In short: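 Cyto-blot of Chek1 autophosphorylation with phospho-S296 Chek1 antibody in NCI-H1299 lung carcinoma cells. Cells incubated with inhibitor 2 h, then camptothecin added for a further 4 h. Cellular assay ATP 2.0 mM. 10-point, 3-fold dilution series. IC50 averaged over triplicate determinations.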

Sequence of Cyclin-dependent kinase 7 (P50613 whole entry): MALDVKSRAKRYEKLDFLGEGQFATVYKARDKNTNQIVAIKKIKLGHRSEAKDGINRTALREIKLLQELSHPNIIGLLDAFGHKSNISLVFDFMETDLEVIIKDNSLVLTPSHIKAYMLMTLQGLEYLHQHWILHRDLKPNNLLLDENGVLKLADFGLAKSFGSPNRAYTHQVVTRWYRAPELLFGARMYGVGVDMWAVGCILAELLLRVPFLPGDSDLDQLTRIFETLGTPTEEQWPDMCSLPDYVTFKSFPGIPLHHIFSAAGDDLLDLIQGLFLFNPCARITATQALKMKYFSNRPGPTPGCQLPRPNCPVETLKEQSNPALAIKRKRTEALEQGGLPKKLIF

SMILES	EC50 (NCI-H1299) [nM]	IC50 [1] [nM]	IC50 [2] [nM]	Ratio IC50 (Homo sapiens)	IC50 [3] [nM]	IC50 (NCI-H1299) [nM]
Cc1cnnn1-c1ccc2c(-c3cc4cc(CN5CCCCC5)ccc4[nH]3)n[nH]c2c1	1400	420	30	14		
CC(=O)N1CCN(Cc2ccc3[nH]c(-c4n[nH]c5cc(Cl)ccc45)cc3c2)CC1			120			
CNC(=O)c1ccc2c(-c3cc4cc(CN5CCOCC5)ccc4[nH]3)n[nH]c2c1	650	4900	13			
Cn1cc(-c2ccc3c(-c4cc5cc(CN6CCOCC6)ccc5[nH]4)n[nH]c3c2)cn1			530			
OCc1n[nH]nc1-c1ccc2c(-c3cc4cc(CN5CCCCC5)ccc4[nH]3)n[nH]c2c1	690	56		190		
CC(=O)N1CCN(Cc2ccc3[nH]c(-c4n[nH]c5cc(-c6nnn[nH]6)ccc45)cc3c2)CC1			2.3		> 10000	> 10000
CC(=O)N1CCN(Cc2ccc3[nH]c(-c4n[nH]c5ccccc45)cc3c2)CC1			640			
NC(=O)c1ccc2c(-c3cc4cc(CN5CCOCC5)ccc4[nH]3)n[nH]c2c1	980	1300	12			
c1cnn(-c2ccc3c(-c4cc5cc(CN6CCCCC6)ccc5[nH]4)n[nH]c3c2)c1	> 10000	2300	110	22		
c1ccc(-c2ccc3c(-c4cc5cc(CN6CCCCC6)ccc5[nH]4)n[nH]c3c2)cc1	5000	7000	45	160		
c1csc(-c2ccc3c(-c4cc5cc(CN6CCCCC6)ccc5[nH]4)n[nH]c3c2)n1	2000	4000	48	83		
c1cc2[nH]c(-c3n[nH]c4cc(-c5cn[nH]c5)ccc34)cc2cc1CN1CCOCC1	> 50000	25	10			
CC(=O)N1CCN(Cc2ccc3[nH]c(-c4n[nH]c5cc(C#N)ccc45)cc3c2)CC1		39	17		1000	> 10000
c1cn(-c2ccc3c(-c4cc5cc(CN6CCCCC6)ccc5[nH]4)n[nH]c3c2)nn1	350	57	2.6	22		
c1cc(-c2ccc3c(-c4cc5cc(CN6CCOCC6)ccc5[nH]4)n[nH]c3c2)[nH]n1	> 50000	34	59	0.58		
OCc1nn[nH]c1-c1ccc2c(-c3cc4cc(CN5CCC(F)CC5)ccc4[nH]3)n[nH]c2c1	340	180	0.3			
COC(=O)c1ccc2c(-c3cc4cc(CN5CCOCC5)ccc4[nH]3)n[nH]c2c1	1930	6500	62			
N#Cc1ccc2c(-c3cc4cc(CN5CCOCC5)ccc4[nH]3)n[nH]c2c1	> 50000		30			
c1ccc2[nH]c(-c3n[nH]c4cc(-c5nnn[nH]5)ccc34)cc2c1			27		> 10000	> 10000
c1cnn(-c2ccc3c(-c4cc5cc(CN6CCCCC6)ccc5[nH]4)n[nH]c3c2)n1	4500	480	34	14		
c1cc2[nH]c(-c3n[nH]c4cc(-c5cnsc5)ccc34)cc2cc1CN1CCCCC1	> 10000	18	12	1.5		
CN(C)C(=O)c1ccc2c(-c3cc4cc(CN5CCOCC5)ccc4[nH]3)n[nH]c2c1	4000	> 100000	80			
NCc1nn[nH]c1-c1ccc2c(-c3cc4cc(CN5CCC(F)CC5)ccc4[nH]3)n[nH]c2c1	610	300	0.11			
COc1cc(-c2ccc3c(-c4cc5cc(CN6CCCCC6)ccc5[nH]4)n[nH]c3c2)ccc1O	92	310	0.25			
